The source made the active and inactive calls.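 The calls were made as follows: active = fitted OD600 growth curve drops 35% below untreated wells at up to twice the top tested dose; inconclusive = flat curve with 30 to 70% drop, or poor fit; inactive = the rest, including rising growth signal.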
Tested on: not listed separately
Assay: iron-limited growth inhibition, wild-type PAK – whole organism, PAK strain, OD600, EDDHA, dry powder, set 3, dose response (AID 624073)
Details: P. aeruginosa PAK growth with EDDHA, OD600, 28 h; at 100 µM (top of the series)
Procedure, shortened: (§1)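 Also added: EDDHA 2 µM. Test system: Pseudomonas aeruginosa PAK wild-type strain, whole bacterial cells. Read-out: bacterial growth measured as OD600 absorbance. Buffer or medium: succinate M9 medium, pH 7.0. Incubation: 28 h exposure at 30 °C.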
In the case of `COCCC(C#N)c1ccc(F)cc1` (stereo unspecified), the activity change, negative = inhibition is reported as 1.49% (inactive). With `CCCCC(C#N)c1ccc(F)cn1` (stereo unspecified) the activity change, negative = inhibition was -13.8% (inactive). With `COCCNC(C#N)c1ccc(Cl)cc1` (stereo unspecified) the activity change, negative = inhibition was -2.37% (inactive).

Tested on: P. aeruginosa PAK growth with EDDHA, OD600, 28 h
Assay: as above
Details: not given
Procedure, shortened: as §1
Compound `N#CC(c1ccc(F)cc1)c1cccc(C(F)(F)F)n1` (stereo unspecified) has an AC35 of 15.4 µM. In the case of `N#CC(c1ccc(Cl)cc1)c1cccc(Cl)n1` (stereo unspecified), the AC35 is reported as 40.9 µM. `N#CC(c1cccc(C(F)(F)F)n1)c1ccc(Cl)cc1F` (stereo unspecified) gave an AC35 of 13.7 µM. In the case of `CCCCC(c1ccc(Cl)cc1)c1nn[nH]n1` (stereo unspecified), the AC35 is reported as > 100 µM (inactive). Compound `N#CC(c1ccc(Cl)cc1)c1ccc(Cl)cn1` (stereo unspecified) has an AC35 of 87.7 µM. With `N#CC(c1ccc(Cl)cc1)c1cccc(C(F)(F)F)n1` (stereo unspecified) the AC35 was 12.8 µM. `N#CC(c1cccc(Cl)n1)c1ccc(Cl)cc1F` (stereo unspecified) gave an AC35 of 47.5 µM. For `N#CC(c1ccc(Cl)cc1)c1ncccc1Cl` (stereo unspecified), the AC35 was 77.8 µM.

Reference: PubChem BioAssay AID624073 (Broad Institute, 2012)
